Data from ChEMBL document CHEMBL2146367, “Novel fluorescent ceramide derivatives for probing ceramidase substrate specificity” (Bioorg Med Chem, 2012).
Active and inactive are the calls of the source. No cut-off for these calls is given here.

Tests used:
[1] = molecular target: T1, Acid ceramidase (Homo sapiens) (UniProt Q13510); test: Activity of human recombinant acid ceramidase expressed in baculovirus infected Sf9 cells assessed as hydrolysis at 160 uM after 150 mins by TLC-based fluorescence imaging in presence of B-13
T1 sequence (whole entry): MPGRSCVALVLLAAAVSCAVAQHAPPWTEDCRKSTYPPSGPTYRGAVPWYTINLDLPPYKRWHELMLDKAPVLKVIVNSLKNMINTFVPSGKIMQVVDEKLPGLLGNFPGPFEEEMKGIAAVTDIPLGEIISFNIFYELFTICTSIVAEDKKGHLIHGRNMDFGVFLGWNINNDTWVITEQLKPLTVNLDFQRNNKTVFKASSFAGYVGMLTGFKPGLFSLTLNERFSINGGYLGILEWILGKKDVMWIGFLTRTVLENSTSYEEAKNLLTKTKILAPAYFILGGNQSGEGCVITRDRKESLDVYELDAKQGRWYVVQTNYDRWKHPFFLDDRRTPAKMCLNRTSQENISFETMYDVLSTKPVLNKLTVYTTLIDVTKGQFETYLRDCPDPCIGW
How it was run: (§1)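 Inhibition runs used 30 µg/mL aCDase with inhibitor at 50 µM, in pH 4.5 sodium acetate buffer with 200 mM NaCl and 0.1% Triton X-100. Substrate set per compound at 80, 55 or 160 µM; DMSO <5%. Incubated 150 min at 37 °C, then extracted and run on TLC with fluorescence imaging. Activity expressed relative to an inhibitor-free control; mean ± SD of three experiments, with significance by p value.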

[2] = molecular target: T1, Acid ceramidase (Homo sapiens); test: Activity of human recombinant acid ceramidase expressed in baculovirus infected Sf9 cells assessed as hydrolysis at 20 uM after 150 mins by TLC-based fluorescence imaging; design: scale not given: the % may be the effect or the level left
How it was run: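 Micellar assay with insect-cell-expressed human aCDase in 200 mM sodium acetate pH 4.5, 200 mM NaCl, 0.1% Triton X-100. Substrate at 20 µM final, 150 min at 37 °C. Quenched with chloroform/methanol 2:1, organic layer separated on silica TLC. Spots imaged at ex 550/em 600 nm (Nile Red) or ex 430/em 550 nm (NBD). Percent cleavage taken from cleaved/(cleaved+uncleaved) fluorescence; mean ± SD, n=3.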

[3] = molecular target: T1, Acid ceramidase (Homo sapiens); test: Activity of human recombinant acid ceramidase expressed in baculovirus infected Sf9 cells assessed as hydrolysis at 160 uM after 150 mins by TLC-based fluorescence imaging in presence of DP-24a; how it was run: as §1
[4] = molecular target: Neutral ceramidase (Homo sapiens) (UniProt Q9NR71); test: Activity of human recombinant neutral ceramidase assessed as hydrolysis at 20 uM after 60 mins by TLC-based fluorescence imaging; design: scale not given: the % may be the effect or the level left
Chain of Neutral ceramidase (Homo sapiens) (Q9NR71 whole entry): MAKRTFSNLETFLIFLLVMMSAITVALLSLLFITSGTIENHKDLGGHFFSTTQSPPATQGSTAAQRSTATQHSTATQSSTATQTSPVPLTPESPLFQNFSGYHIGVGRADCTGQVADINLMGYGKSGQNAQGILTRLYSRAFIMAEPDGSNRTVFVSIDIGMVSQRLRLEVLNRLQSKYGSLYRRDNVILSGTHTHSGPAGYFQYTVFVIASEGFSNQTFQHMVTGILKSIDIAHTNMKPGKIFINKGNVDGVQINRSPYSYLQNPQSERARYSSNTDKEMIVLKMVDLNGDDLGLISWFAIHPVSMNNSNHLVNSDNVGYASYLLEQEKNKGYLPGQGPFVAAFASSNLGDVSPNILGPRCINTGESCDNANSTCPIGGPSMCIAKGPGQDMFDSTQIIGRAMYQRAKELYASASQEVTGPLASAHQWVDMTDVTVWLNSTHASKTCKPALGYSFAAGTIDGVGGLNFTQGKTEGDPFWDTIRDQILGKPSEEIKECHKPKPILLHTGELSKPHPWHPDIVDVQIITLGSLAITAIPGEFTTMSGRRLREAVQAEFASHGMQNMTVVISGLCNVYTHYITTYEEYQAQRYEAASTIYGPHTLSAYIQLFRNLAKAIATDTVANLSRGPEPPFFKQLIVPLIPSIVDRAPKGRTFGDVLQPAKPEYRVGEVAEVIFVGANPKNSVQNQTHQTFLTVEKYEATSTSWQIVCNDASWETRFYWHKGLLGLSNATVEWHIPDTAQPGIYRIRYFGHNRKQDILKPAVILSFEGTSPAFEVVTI
How it was run: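 Recombinant human nCDase at 20 ng/mL final, with substrate at 20 µM final, in 200 mM sodium acetate pH 7.0, 200 mM NaCl, 0.1% Triton X-100. Incubated 60 min at 37 °C. Stopped with chloroform/methanol 2:1 and centrifuged 2 min at 10,000 rpm; organic layer run on TLC. Percent hydrolysis from imaged fluorescence of product versus substrate; mean ± SD, n=3.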

[5] = molecular target: T1, Acid ceramidase (Homo sapiens); test: Activity of human recombinant acid ceramidase expressed in baculovirus infected Sf9 cells assessed as hydrolysis at 55 uM after 150 mins by TLC-based fluorescence imaging in presence of DP-24a; how it was run: as §1
[6] = molecular target: T1, Acid ceramidase (Homo sapiens); test: Activity of human recombinant acid ceramidase expressed in baculovirus infected Sf9 cells assessed as hydrolysis at 55 uM after 150 mins by TLC-based fluorescence imaging in presence of B-13; how it was run: as §1
[7] = molecular target: T1, Acid ceramidase (Homo sapiens); test: Activity of human recombinant acid ceramidase expressed in baculovirus infected Sf9 cells assessed as hydrolysis at 80 uM after 150 mins by TLC-based fluorescence imaging in presence of B-13; how it was run: as §1
Tachypleus tridentatus = test: Activity of japanese horseshoe crab acid ceramidase after 30 mins by TLC-based fluorescence imaging
[8] = molecular target: T1, Acid ceramidase (Homo sapiens); test: Activity of human recombinant acid ceramidase expressed in baculovirus infected Sf9 cells assessed as hydrolysis at 80 uM after 150 mins by TLC-based fluorescence imaging in presence of DP-24a; how it was run: as §1

| SMILES | Activity [1] | Activity [2] [%] | Activity [3] | Activity [4] [%] | Activity [5] | Activity [6] | Activity [7] | Km (Tachypleus tridentatus) [µM] | Vmax (Tachypleus tridentatus) [pmol/min] | Activity [8] |
| --- | --- | --- | --- | --- | --- | --- | --- | --- | --- | --- |
| CCCCCCCCCCCCCCCC(=O)N[C@@H](CO)[C@H](O)/C=C/CCCCCCCCCNc1ccc([N+](=O)[O-])c2nonc12 | inactive | 5.6 | inactive | 6.2 | – | – | – | – | – | – |
| CCCCCCCCCCCCCCCC(=O)N[C@@H](CO)[C@H](O)/C=C/CCCCCCCCCOc1ccc2c(=O)cc3oc4cc(N(CC)CC)ccc4nc-3c2c1 | – | 6.3 | – | 3.9 | inactive | inactive | – | – | – | – |
| CCCCCCCCCCCCC/C=C/[C@@H](O)[C@H](CO)NC(=O)CCCCCCCCCCCNc1ccc([N+](=O)[O-])c2nonc12 | – | 9.9 | – | 9.9 | – | – | inactive | 59 | 0.8 | inactive |
| CCCCCCCCCCCCC/C=C/[C@@H](O)[C@H](CO)NC(=O)CCCCCCCCCCCOc1ccc2c(=O)cc3oc4cc(N(CC)CC)ccc4nc-3c2c1 | – | 6.1 | – | 3.3 | – | – | inactive | – | – | inactive |
